H9c2 TAG inh: reduces triacylglycerol accumulation in H9c2 cells; Nile Red lipid (TAG) fluorescence; cells loaded with 200 µM oleic acid; inhibition, % at 12.5 µM; 230,000 tested, 0.66% active;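 active = pattern-corrected inhibition of lipid staining of at least 50% with the nuclear-stain viability signal not falling by more than 50%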
CXCR6 inh: blocks human CXCR6 beta-arrestin recruitment | O00574 | 360,000 tested, 0.36% active | inhibition, % at 20 µM | AID 602244 | CHO-K1 PathHunter CXCR6 beta-arrestin, luminescence; in the data active = inhibition above about 34%, passing the limit was not always enough;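 note: antagonist mode with CXCL16 agonist at 10 nM final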
EBI2 block: blocks human EBI2 receptor beta-arrestin signaling; inhibition, % at 5 µM; P32249; EBI2 beta-arrestin recruitment, luminescence, 7a,25-OHC stimulated; 360,000 tested, 0.81% active; AID 651636; in the data active = inhibition above about 38%;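 note: enzyme fragment complementation signal reports receptor beta-arrestin coupling in cells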
APJ agonist: APJ receptor agonism; P35414; 330,000 tested, 0.11% active; AID 2520; activation, % at 20 µM; CHO-K1 APJ PathHunter beta-arrestin, luminescence; 0% DMSO wells, 100% apelin;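 active = activation more than six SD over the plate average, tested at 20 µM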
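Test system: CHO-K1 APJ beta-arrestin complementation cell line | Compound: Single test compound dose, 20 µM final, 1% DMSO | Incubation: Compound 90 min 25 °C, reagent 1 h | Measured by: beta-gal luminescence | Read-out basis: APJ–arrestin association signal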
CCR6 antag: CCR6 (human) receptor antagonism | inhibition, % at 20 µM | CHO-K1 CCR6 PathHunter beta-arrestin, luminescence, CCL20-stimulated | 340,000 tested, 0.49% active | P51684;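 active = compounds whose inhibition of the agonist-driven luminescence signal at 20 µM reaches about 50%, limit read from the data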;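 note: cells stimulated with CCL20 at 14 nM final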
Target sequence (P51684 whole entry, looked up): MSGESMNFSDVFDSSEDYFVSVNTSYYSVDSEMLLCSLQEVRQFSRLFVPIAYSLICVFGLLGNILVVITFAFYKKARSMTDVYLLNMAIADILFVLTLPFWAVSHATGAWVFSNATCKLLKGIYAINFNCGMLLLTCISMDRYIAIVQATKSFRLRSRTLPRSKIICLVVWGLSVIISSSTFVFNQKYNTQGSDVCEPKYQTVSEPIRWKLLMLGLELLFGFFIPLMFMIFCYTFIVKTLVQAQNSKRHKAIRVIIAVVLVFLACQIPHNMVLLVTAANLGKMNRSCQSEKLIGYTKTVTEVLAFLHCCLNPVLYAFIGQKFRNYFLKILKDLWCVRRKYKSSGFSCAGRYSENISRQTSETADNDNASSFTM
APJ antag: antagonists of human APJ apelin receptor; P35414; CHO-K1 APJ beta-arrestin complementation, luminescence; inhibition, % at 20 µM; 330,000 tested, 0.32% active; AID 2521;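 active = inhibition above about 40% at 20 µM, limit read from the data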;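 note: cells challenged with 10 nM apelin-13 agonist together with compound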
EBI2 antag conf: confirmation of human EBI2 receptor antagonists. EBI2 beta-arrestin luminescence, 7a,25-OHC antagonism. 2,400 tested, 29% active. shares compounds with EBI2 block. AID 651997. inhibition, % at 5 µM;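 active = inhibition of at least 50%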
EBI2 ag: counter-screen for EBI2 antagonists: EBI2 agonist activity; EBI2-expressing cells, agonist mode, luminescence, 60 min; 0% vehicle, 100% 7α,25-dihydroxycholesterol control; 2,400 tested, under 10 active; shares compounds with EBI2 block; activation, % at 5 µM;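 active = activation of at least 50%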
bGal cs: beta-galactosidase inhibition counter-screen. shares compounds with EBI2 block. purified beta-galactosidase, luminescent Galacton Star, 15 min. inhibition, % at 5 µM. 2,400 tested, 1% active. AID 652176;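 active = replicate-average signal at least 3 plate SD below neutral wells, shown as high inhibition, flagging enzyme-inhibiting false positives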;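 note: higher means stronger loss of beta-gal luminescence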
Large screens that a line does not name were inactive (follow-up assays come after a bar, where shown); ! = not active in a repeat. Shown are actives, neighbours in structure and some others; about 1.9% of the full set was active somewhere.

FC(F)Oc1ccc(NC(=S)NCc2ccccc2)cc1	none
COc1ccc(C(=O)N2CCN(C(=O)c3ccc(-c4ccccc4)cc3)CC2)cc1OC	EBI2 block 80.7 | EBI2 antag conf inactive | EBI2 ag inactive | bGal cs inactive
O=C(CSc1ccc(Cl)cc1)N1CCN(c2c(Cl)cccc2[N+](=O)[O-])CC1	EBI2 block 94 (no result: H9c2 TAG inh) | EBI2 antag conf 86 | EBI2 ag inactive | bGal cs inactive
O=C(CN1CCN(Cc2ccccc2)CC1)N/N=C/c1ccc(Br)s1	EBI2 block 44 | EBI2 antag conf inactive | EBI2 ag inactive | bGal cs inactive
COc1ccc(CNC(=O)O[C@H]2CN(C(=O)OC(C)C)N(C(=O)OC(C)C)[C@@H]3CN(S(=O)(=O)c4ccc(C)cc4)C[C@]23O)cc1OC	none (no result: APJ agonist, CCR6 antag, APJ antag)
Cc1[nH]c(-c2ccc(F)cc2)cc1C(=O)N1CCN(c2ccccc2F)CC1	EBI2 block 90.9 (no result: H9c2 TAG inh) | EBI2 antag conf 85.2 | EBI2 ag inactive | bGal cs inactive
CCn1c(SCC(=O)NNC(=O)c2ccc(OC)cc2)nnc1-c1cccnc1	EBI2 block 58.8 | EBI2 antag conf inactive | EBI2 ag inactive | bGal cs inactive
OC1c2cc(Cl)cc(Cl)c2N=C2CCCN21 (centres undefined)	none (no result: APJ agonist, CCR6 antag, APJ antag)
O=C(NCCc1c[nH]c2ccccc12)C1CCCN(S(=O)(=O)c2ccccc2)C1 (centres undefined)	EBI2 block 45.5 | EBI2 antag conf inactive | EBI2 ag inactive | bGal cs inactive
COCC(C)n1c(-c2ccc3c(c2)NC(=O)CO3)csc1=Nc1ccc(OC(F)F)cc1 (centres undefined)	EBI2 block 58, CCR6 antag 62! | EBI2 antag conf 58! | EBI2 ag inactive | bGal cs inactive
CCOC(=O)N1CCN(S(=O)(=O)/C=C/c2ccccc2)CC1	none (no result: H9c2 TAG inh)
COc1cccc(C(=O)OCC(=O)c2c[nH]c3ccccc23)c1O	none
Cc1cccc(Nc2nc(N3CCOCC3)nc(N3CCOCC3)n2)c1	none (no result: H9c2 TAG inh)
CCOC(=O)c1cc2c(ccn2-c2ccc(F)cc2)n1CC(=O)NC(C)(C)C	none (no result: H9c2 TAG inh, CXCR6 inh, EBI2 block, CCR6 antag)
COc1ccc(NC(=S)Nc2ccccc2)cc1	EBI2 block 39! (no result: H9c2 TAG inh) | EBI2 antag conf inactive | EBI2 ag inactive | bGal cs inactive
CN(CCOc1ccccc1)C(=O)C1CCC(=O)N(CCc2ccc(Cl)cc2)C1 (centres undefined)	EBI2 block 54 | EBI2 antag conf inactive | EBI2 ag inactive | bGal cs inactive
CC(C)c1nc(CNC(=O)C2CCC(=O)N(CCc3ccc(Cl)cc3)C2)no1 (centres undefined)	none
O=C(NCc1ccc(F)cc1)c1ccc(S(=O)(=O)N2CCCCC2)cc1	none
COc1cc(OC)cc(C(=O)NNC(=O)CCc2nc3ccccc3c(=O)[nH]2)c1	none
O=C(c1ccc(Cl)cc1)N1CCN(S(=O)(=O)/C=C/c2ccccc2)CC1	EBI2 block 91.7 | EBI2 antag conf 66.8 | EBI2 ag inactive | bGal cs inactive
Cc1ccc(C)c(NC(=O)CN(C)C(=O)c2ccccc2OCc2c(C)noc2C)c1	none
CCC1CCC(c2nnc(-c3ccc(Br)cc3)o2)CC1 (centres undefined)	EBI2 block 49.8 (no result: H9c2 TAG inh) | EBI2 antag conf inactive | EBI2 ag inactive | bGal cs inactive
COc1ccc(CC(=O)N2CCC(c3ccccc3)C2)cc1 (centres undefined)	EBI2 block 48 | EBI2 antag conf inactive | EBI2 ag inactive | bGal cs inactive
COCCN(C(=S)Nc1ccc(Cl)cc1OC)C1CCN(C(C)=O)CC1	none
COc1ccc(C2=CC(=O)CC(c3ccccc3)C2)cc1 (centres undefined)	none
O=C(COc1ccc(Cl)cc1)c1ccc(O)cc1O	EBI2 block 44 | EBI2 antag conf inactive | EBI2 ag inactive | bGal cs inactive
COc1ccc(/C=C2\SC(=NCc3ccccc3)NC2=O)cc1	EBI2 block 47 (no result: H9c2 TAG inh) | EBI2 antag conf inactive | EBI2 ag inactive | bGal cs inactive
CCOc1ccc(NC(=S)N(CCc2ccncc2)C(C)C)cc1	EBI2 block 51.6 | EBI2 antag conf inactive | EBI2 ag inactive | bGal cs inactive

Screening results as filed in PubChem BioAssay.
